{
  "source": "ChEMBL document CHEMBL5150070",
  "about": "“Tricyclic SpiroLactams Kill Mycobacteria In Vitro and In Vivo by Inhibiting Type II NADH Dehydrogenases” (J Med Chem, 2022)",
  "key": {"[1]": {"system": "Mycobacterium tuberculosis", "test": "Antimycobacterial activity against Mycobacterium tuberculosis H37Rv infected in human A-THP1 macrophages assessed as viability of infected macrophages incubated for 96 hrs by fluorescence microplate assay", "type": "functional, organism-based", "procedure,_shortened": "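THP-1 cells differentiated with 50 ng/mL PMA for 72 h, infected with log-phase H37Rv (MOI 10, 2 h), and extracellular bacteria killed with 50 µg/mL amikacin for 1 h. Cells detached and seeded at 5×10⁵/mL in RPMI-10% FBS with PMA onto pre-dispensed compound, 96 h at 37°C, 5% CO₂. Macrophage viability by 0.05% resazurin fluorescence.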"}, "[2]": {"system": "Mycobacterium tuberculosis", "test": "Bactericidal activity against Non-replicating Mycobacterium tuberculosis ss18b-lux assessed as decrease in colony forming unit measured at 1 uM after 1 weeks", "type": "functional", "procedure,_shortened": "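Streptomycin-dependent 18b-lux starved of streptomycin for 14 days (OD600 reset to 0.2 on days 7 and 13) to become non-replicating. Diluted to OD600 0.15 on dispensed compound and held at 37°C. On day 7, active wells plated on 7H11-OADC with 50 µg/mL streptomycin and incubated up to 8 weeks for cfu.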"}, "[3]": {"system": "Mycobacterium tuberculosis", "test": "Bactericidal activity against Non-replicating Mycobacterium tuberculosis ss18b-lux model assessed as decrease in luminescence at 10 to 10000 nM", "type": "functional, organism-based", "conditions": "dose 10-10000 nM, TDE = time-dependent effect", "procedure,_shortened": "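Non-replicating streptomycin-starved 18b-lux (14-day starvation) diluted to OD600 0.15 in white 96-well plates with compound and incubated at 37°C. Luminescence read on days 1, 2, 5 and 7 and expressed relative to no-antibiotic controls (n ≥ 3).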"}, "[4]": {"system": "Mycobacterium tuberculosis", "test": "Antimycobacterial activity against Mycobacterium tuberculosis H37Rv assessed as reduction in bacterial cell growth by measuring resazurin reduction incubated for 6 days by fluorescence microplate based assay", "type": "functional", "conditions": "time 6 day"}, "[5]": {"test": "Toxicity in noninfected zebrafish larvae assessed as toxic effect", "set-up": "species or system Danio rerio", "conditions": "in vivo"}, "Mycobacterium marinum [6]": {"system": "Mycobacterium marinum", "test": "in vivo antimycobacterial efficacy in Mycobacterium marinum infected zebrafish larvae assessed as reduction in bacterial burden at 0.25 to 2 micog/ml measured after 2 to 4 days off post infection", "type": "functional, organism-based", "conditions": "time 2-4 day"}, "[7]": {"molecular_target": "T1, Type II NADH:quinone oxidoreductase NdhA (Mycobacterium tuberculosis, UniProt P95200)", "T1 sequence (P95200 whole entry)": "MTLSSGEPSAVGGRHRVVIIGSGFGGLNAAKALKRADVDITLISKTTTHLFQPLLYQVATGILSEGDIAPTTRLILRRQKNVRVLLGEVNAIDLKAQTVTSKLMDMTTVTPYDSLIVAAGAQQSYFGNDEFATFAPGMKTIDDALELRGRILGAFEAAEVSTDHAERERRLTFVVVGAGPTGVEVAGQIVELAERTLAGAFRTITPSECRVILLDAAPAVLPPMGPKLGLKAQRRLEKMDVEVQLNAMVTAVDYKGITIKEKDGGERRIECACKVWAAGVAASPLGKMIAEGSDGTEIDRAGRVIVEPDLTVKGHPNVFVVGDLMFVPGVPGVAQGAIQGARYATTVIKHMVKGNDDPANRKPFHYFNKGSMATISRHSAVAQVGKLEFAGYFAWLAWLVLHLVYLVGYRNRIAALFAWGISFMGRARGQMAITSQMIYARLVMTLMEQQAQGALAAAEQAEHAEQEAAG", "test": "Inhibition of Mycobacterium smegmatis MC2 155 recombinant ndhA assessed as rate of NADH oxidation in the presence of an electron acceptor menadione", "set-up": "species or system Mycolicibacterium smegmatis"}, "[8]": {"test": "Octanol/PBS partition coefficient, logD of compound at pH 7.4 measured after 2 hrs by shake flask method", "type": "physicochemical", "conditions": "octanol/water, pH 7.4, 2 h", "procedure,_shortened": "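A 10 mM DMSO stock was diluted 50-fold into 1:1 octanol:PBS pH 7.4 and shaken gently for 2 h at room temperature. Each phase was diluted 50-fold in MeOH and quantified by LC-MS/MS. LogD = log of the octanol/PBS concentration ratio from mass signals. Run in triplicate.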"}, "Mycobacterium marinum [9]": {"system": "Mycobacterium marinum", "test": "In vivo antimycobacterial efficacy in Mycobacterium marinum expressing Wasabi infected zebrafish larvae assessed as prolongation of survival treated for 4 days after 1 day post infection", "type": "functional, organism-based", "conditions": "dose 0.3-1.2 µM, time 4.0 day, DDE = dose-dependent effect", "procedure,_shortened": "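Golden mutant or Tg(mpeg1:mCherry) zebrafish embryos were dechorionated and anaesthetised in 0.016% tricaine. At 30 hpf, 2–3 nL containing about 200–250 cfu of Wasabi-expressing M. marinum M (pTEC15) was injected into the caudal vein. The inoculum was confirmed by plating on 7H10. Embryos were kept in E3 at 28.5 °C, 12 per well, to follow infection and survival.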"}, "Mycobacterium marinum [10]": {"system": "Mycobacterium marinum", "test": "In vivo antimycobacterial efficacy in Mycobacterium marinum expressing Wasabi infected zebrafish larvae assessed as prolongation of survival time at 4.8 uM treated for 4 days after 1 day post infection", "type": "functional", "conditions": "time 4 day"}, "[11]": {"molecular_target": "Type II NADH:quinone oxidoreductase Ndh (Mycobacterium tuberculosis, UniProt P95160)", "sequence (P95160 whole entry)": "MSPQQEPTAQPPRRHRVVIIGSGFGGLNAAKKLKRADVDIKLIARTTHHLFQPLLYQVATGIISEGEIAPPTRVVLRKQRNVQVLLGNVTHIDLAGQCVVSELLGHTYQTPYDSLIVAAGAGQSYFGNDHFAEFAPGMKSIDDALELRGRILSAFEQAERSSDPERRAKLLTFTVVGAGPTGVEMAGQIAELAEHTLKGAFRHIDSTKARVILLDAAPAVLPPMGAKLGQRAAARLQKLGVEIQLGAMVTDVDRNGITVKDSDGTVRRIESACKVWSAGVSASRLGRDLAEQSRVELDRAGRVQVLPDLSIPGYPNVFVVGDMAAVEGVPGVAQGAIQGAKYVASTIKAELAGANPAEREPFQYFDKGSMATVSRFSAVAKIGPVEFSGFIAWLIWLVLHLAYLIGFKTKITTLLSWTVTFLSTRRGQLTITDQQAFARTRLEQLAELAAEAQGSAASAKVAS", "test": "Inhibition of Mycobacterium tuberculosis recombinant type II NADH dehydrogenase ndh expressed in Escherichia coli assessed as rate of NADH oxidation in the presence of an electron acceptor menadione", "procedure,_shortened": "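Purified N-terminal MBP-tagged Mtb Ndh (Rv1854c) expressed in E. coli, 70 nM, with 500 µM NADH in 50 mM HEPES pH 7.1 (K₂HPO₄). Compound pre-incubated 15 min at 25°C, reaction started with 100 µM menadione. NADH oxidation followed at 340 nm every 60 s. Rate taken from linear slope; IC50 is the mean ± SD of at least 3 independent experiments.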"}, "[12]": {"test": "Toxicity in noninfected zebrafish larvae assessed as larval development", "set-up": "species or system Danio rerio", "conditions": "in vivo"}},
  "note": "Active and inactive are the calls of the source. The calls are words filed in the database; no cut-off is given here.",
  "data": [
    {"smiles": "COc1nc2ccc(Br)cc2cc1[C@@H](c1ccccc1)[C@@](O)(CCN(C)C)c1cccc2ccccc12", "note": "[BEDAQUILINE]", "values": [
      {"measurement": "IC50", "setting": "[1]", "value": 34, "unit": "nM"},
      {"measurement": "Activity", "setting": "[2]", "value": 1, "unit": "log10CFU"},
      {"measurement": "Activity", "setting": "[3]", "value": "Tde"}
    ]},
    {"smiles": "CC[C@H](C)[C@H]1CO[C@]23CCN(Cc4ccccc4)C[C@H]2CCC(=O)N13", "values": [
      {"measurement": "MIC98", "setting": "[4]", "value": 9.5, "unit": "µM"}
    ]},
    {"smiles": "CC[C@H]1CO[C@]23CCN(Cc4ccccc4)C[C@H]2CCC(=O)N13", "values": [
      {"measurement": "MIC98", "setting": "[4]", "value": 18.8, "unit": "µM"}
    ]},
    {"smiles": "C[C@H]1CO[C@]23CCN(Cc4ccccc4)C[C@H]2CCC(=O)N13", "values": [
      {"measurement": "MIC98", "setting": "[4]", "value": ">100", "unit": "µM"}
    ]},
    {"smiles": "CC(C)[C@H]1CO[C@]23CCN(Cc4ccc(C(F)(F)F)nc4)C[C@H]2CCC(=O)N13", "values": [
      {"measurement": "Activity", "setting": "[5]", "value": "Non-Toxic"},
      {"measurement": "MIC98", "setting": "[4]", "value": 0.59, "unit": "µM"},
      {"measurement": "Activity", "setting": "Mycobacterium marinum [6]", "value": "Active"},
      {"measurement": "IC50", "setting": "[7]", "value": 330, "unit": "nM"},
      {"measurement": "logD", "setting": "[8]", "value": 2.7},
      {"measurement": "IC50", "setting": "[1]", "value": 2400, "unit": "nM"},
      {"measurement": "Activity", "setting": "Mycobacterium marinum [9]", "value": "Dde"},
      {"measurement": "Time", "setting": "Mycobacterium marinum [10]", "value": 3, "unit": "days"},
      {"measurement": "IC50", "setting": "[11]", "value": 32, "unit": "nM"},
      {"measurement": "Activity", "setting": "[12]", "value": "Non-Toxic"}
    ]},
    {"smiles": "NNC(=O)c1ccncc1", "note": "[ISONIAZID]", "values": [
      {"measurement": "IC50", "setting": "[1]", "value": 204, "unit": "nM"}
    ]}
  ]
}
